# Experiments:
# L1210 [1] = test: Antitumor activity against mouse L1210 cells allografted in C3D2F1/J mouse assessed as increase in life span at 24.2 mg/kg, ip qd administered for 5 days relative to control; format: functional; settings: 120 h, route intraperitoneal
# L1210 [2] = test: Antitumor activity against mouse L1210 cells allografted in C3D2F1/J mouse assessed as median survival time at 50 mg/kg, ip qd administered for 5 days (reference value: 9 days); format: functional; settings: route intraperitoneal
# Mus musculus [3] = test: Toxicity in C3D2F1/J mouse allografted with mouse L1210 cells assessed as body weight change at 24.2 mg/kg, ip qd administered for 5 days measured on day 8 (reference value: 1.81 +/- 0.79 g); format: organism-based; set-up: dose 24.2 mg/kg, route intraperitoneal; settings: in vivo, 120 h
# L1210 [4] = test: Antitumor activity against mouse L1210 cells allografted in C3D2F1/J mouse assessed as median survival time at 24.2 mg/kg, ip qd administered for 5 days (reference value: 10 days); format: functional; settings: route intraperitoneal
# L1210 [5] = test: Antitumor activity against mouse L1210 cells allografted in C3D2F1/J mouse assessed as increase in life span at 50 mg/kg, ip qd administered for 5 days relative to control; format: functional; settings: 120 h, route intraperitoneal
# Mus musculus [6] = test: Toxicity in C3D2F1/J mouse allografted with mouse L1210 cells assessed as body weight change at 50 mg/kg, ip qd administered for 5 days measured on day 8 (reference value: 1.81 +/- 0.79 g); format: organism-based; set-up: dose 50 mg/kg, route intraperitoneal; settings: in vivo, 120 h
# L1210 [7] = test: Cytotoxicity against mouse L1210 cells assessed as growth inhibition measured at 72 hrs in presence of 100 uM prednisolone by trypan blue exclusion assay; format: functional; settings: L1210, 72 h, read-out: ED50 (the source's name)
# Summary of the method: (§1)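 L1210 mouse lymphoid leukemia cells seeded at 2–3 × 10⁵ cells/mL in RPMI 1640 + 10% fetal calf serum with compound (from Me2SO stock, final Me2SO 0.5%, compound 100 μM or lower). Viable cells counted by 0.05% Trypan blue exclusion in a hemocytometer at 24, 48, 72 h. Treated/untreated density ratio. ED50 at 72 h interpolated from response curves of three separate experiments.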
# L1210 [8] = test: Cytotoxicity against mouse L1210 cells assessed as growth inhibition measured at 72 hrs in presence of 5 uM prednisolone by trypan blue exclusion assay; format: functional; settings: L1210, 72 h, read-out: ED50 (the source's name); summary of the method: as §1
# L1210 [9] = test: Cytotoxicity against mouse L1210 cells assessed as growth inhibition measured at 72 hrs by trypan blue exclusion assay; format: functional; settings: L1210, 72 h, read-out: ED50 (the source's name); summary of the method: as §1
# L1210 [10] = test: Antitumor activity against mouse L1210 cells allografted in C3D2F1/J mouse assessed as increase in life span at 18.2 mg/kg, ip qd administered for 5 days relative to control; format: functional; settings: 120 h, route intraperitoneal
# Mus musculus [11] = test: Toxicity in C3D2F1/J mouse allografted with mouse L1210 cells assessed as body weight change at 18.2 mg/kg, ip qd administered for 5 days measured on day 8 co-administered with 27 mg/kg prednisolone (reference value: 1.81 +/- 0.79 g); format: organism-based; settings: in vivo, 120 h
# Mus musculus [12] = test: Toxicity in C3D2F1/J mouse allografted with mouse L1210 cells assessed as body weight change at 18.3 mg/kg, ip qd administered for 5 days measured on day 8 co-administered with 27 mg/kg prednisone (reference value: 1.81 +/- 0.79 g); format: organism-based; settings: in vivo, 120 h
# L1210 [13] = test: Antitumor activity against mouse L1210 cells allografted in C3D2F1/J mouse assessed as median survival time at 18.3 mg/kg, ip qd administered for 5 days co-administered with 27 mg/kg prednisone (reference value: 9 days); format: functional
# L1210 [14] = test: Antitumor activity against mouse L1210 cells allografted in C3D2F1/J mouse assessed as increase in life span at 18.2 mg/kg, ip qd administered for 5 days co-administered with 27 mg/kg prednisolone relative to control; format: functional
# L1210 [15] = test: Antitumor activity against mouse L1210 cells allografted in C3D2F1/J mouse assessed as median survival time at 25 mg/kg, ip qd administered for 5 days (reference value: 8 days); format: functional; settings: route intraperitoneal
# L1210 [16] = test: Antitumor activity against mouse L1210 cells allografted in C3D2F1/J mouse assessed as median survival time at 18.2 mg/kg, ip qd administered for 5 days (reference value: 10 days); format: functional; settings: route intraperitoneal
# Mus musculus [17] = test: Toxicity in C3D2F1/J mouse allografted with mouse L1210 cells assessed as body weight change at 18.2 mg/kg, ip qd administered for 5 days measured on day 8 (reference value: 1.81 +/- 0.79 g); format: organism-based; set-up: dose 18.2 mg/kg, route intraperitoneal; settings: in vivo, 120 h
# L1210 [18] = test: Antitumor activity against mouse L1210 cells allografted in C3D2F1/J mouse assessed as increase in life span at 18.3 mg/kg, ip qd administered for 5 days co-administered with 27 mg/kg prednisone relative to control; format: functional
# L1210 [19] = test: Antitumor activity against mouse L1210 cells allografted in C3D2F1/J mouse assessed as median survival time at 18.2 mg/kg, ip qd administered for 5 days co-administered with 27 mg/kg prednisolone (reference value: 9 days); format: functional
# Mus musculus [20] = test: Toxicity in C3D2F1/J mouse allografted with mouse L1210 cells assessed as body weight change at 25 mg/kg, ip qd administered for 5 days measured on day 8 (reference value: 1.81 +/- 0.79 g); format: organism-based; set-up: dose 25 mg/kg, route intraperitoneal; settings: in vivo, 120 h
# L1210 [21] = test: Antitumor activity against mouse L1210 cells allografted in C3D2F1/J mouse assessed as increase in life span at 25 mg/kg, ip qd administered for 5 days relative to control; format: functional; settings: 120 h, route intraperitoneal
# L1210 [22] = test: Antitumor activity against mouse L1210 cells allografted in C3D2F1/J mouse assessed as median survival time at 25 mg/kg, ip qd administered for 5 days (reference value: 9 days); format: functional; settings: route intraperitoneal
# L1210 [23] = test: Antitumor activity against mouse L1210 cells allografted in C3D2F1/J mouse assessed as median survival time at 75 mg/kg, ip qd administered for 5 days (reference value: 9 days); format: functional; settings: route intraperitoneal
# [24] = Drug degradation assessed as ara-C formation at 5 umol at pH 9 after 24 hrs by UV analysis in presence of Crotalus adamanteus 5'-nucleotidase; format: physicochemical; settings: buffer, pH 9, 24 h
# Summary of the method: (§2)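 Crude Crotalus adamanteus venom: 5 μmol conjugate in Tris-HCl buffer (pH 8.8) with 2.5 mg venom, 0.5 mL total, incubated 37 °C for 24 h. Products were resolved by paper chromatography alongside authentic markers.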
# L1210 [25] = test: Antitumor activity against mouse L1210 cells allografted in C3D2F1/J mouse assessed as increase in life span at 75 mg/kg, ip qd administered for 5 days relative to control; format: functional; settings: 120 h, route intraperitoneal
# L1210 [26] = test: Antitumor activity against mouse L1210 cells allografted in C3D2F1/J mouse assessed as increase in life span at 100 mg/kg, ip qd administered for 5 days relative to control; format: functional; settings: 120 h, route intraperitoneal
# [27] = Drug degradation in baboon plasma at 5 umol at 37 degC after 24 hrs by UV analysis; format: ADME, cell-free; settings: papio anubis, read-out: Drug degradation
# Summary of the method: (§3)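 5 μmol conjugate in 0.5 mL fresh baboon plasma, incubated at 37 °C for 24 h. Intact conjugate and products were separated by paper chromatography with authentic markers.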
# [28] = Hydrolytic stability of the compound assessed as remaining compound level at 5 umol at pH 4.8 at 25 degC after 24 hrs by UV analysis in presence of wheat germ acid phosphatase; format: physicochemical; settings: read-out: Stability
# Summary of the method: (§4)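 5 μmol conjugate in NaOAc buffer (pH 4.8) with 3 mg crude wheat germ acid phosphatase, 0.5 mL total, held at 25 °C for 24 h. Products were separated by paper chromatography against authentic markers.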
# [29] = Metabolic stability in baboon plasma assessed as remaining compound level at 5 umol at 37 degC after 24 hrs by UV analysis; format: ADME, cell-free; settings: papio anubis, read-out: Stability; summary of the method: as §3
# [30] = Drug degradation assessed as compound hydrolysis at 5 umol at pH 4.8 at 25 degC after 24 hrs by UV analysis in presence of wheat germ acid phosphatase; format: physicochemical; settings: read-out: Drug degradation; summary of the method: as §4
# [31] = Hydrolytic stability of the compound at 5 umol at pH 8 at 25 degC after 24 hrs by UV analysis in presence of bacterial alkaline phosphatase; format: physicochemical; settings: isolated protein, pH 8, 24 h
# Summary of the method: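 5 μmol conjugate in Tris-HCl (pH 8.0) with bacterial alkaline phosphatase suspension, 0.5 mL total, incubated at 25 °C for 24 h. Paper chromatography against authentic markers.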
# L1210 [32] = test: Antitumor activity against mouse L1210 cells allografted in C3D2F1/J mouse assessed as median survival time at 100 mg/kg, ip qd administered for 5 days (reference value: 9 days); format: functional; settings: route intraperitoneal
# Mus musculus [33] = test: Toxicity in C3D2F1/J mouse allografted with mouse L1210 cells assessed as body weight change at 75 mg/kg, ip qd administered for 5 days measured on day 8 (reference value: 1.81 +/- 0.79 g); format: organism-based; set-up: dose 75 mg/kg, route intraperitoneal; settings: in vivo, 120 h
# [34] = Drug degradation assessed as steroid formation at 5 umol at pH 9 after 24 hrs by UV analysis in presence of Crotalus adamanteus 5'-nucleotidase; format: physicochemical; settings: buffer, pH 9, 24 h; summary of the method: as §2
# Mus musculus [35] = test: Toxicity in C3D2F1/J mouse allografted with mouse L1210 cells assessed as body weight change at 100 mg/kg, ip qd administered for 5 days measured on day 8 (reference value: 1.81 +/- 0.79 g); format: organism-based; set-up: dose 100 mg/kg, route intraperitoneal; settings: in vivo, 120 h
smiles,measurement,setting,value
Nc1ccn([C@@H]2O[C@H](COP(=O)(O)O)[C@@H](O)[C@@H]2O)c(=O)n1 [CYTARABINE 5'-PHOSPHATE],ILS at 24.2 mg/kg,L1210 [1],65%
same,MST,L1210 [2],9 days
same,Activity,Mus musculus [3],-3.52 g
same,MST,L1210 [4],16.5 days
same,ILS at 50 mg/kg,L1210 [5],0%
same,Activity,Mus musculus [6],-4.32 g
same,EC50,L1210 [7],5 nM
same,EC50,L1210 [8],10 nM
same,EC50,L1210 [9],50 nM
Nc1ccn([C@@H]2O[C@H](CO)[C@@H](O)[C@@H]2O)c(=O)n1 [CYTARABINE],ILS at 18.2 mg/kg,L1210 [10],45%
same,Activity,Mus musculus [11],-2.46 g
same,MST,L1210 [2],10 days
same,Activity,Mus musculus [12],-1.25 g
same,MST,L1210 [13],13 days
same,ILS,L1210 [14],40%
same,MST,L1210 [15],9.5 days
same,ILS at 50 mg/kg,L1210 [5],11.1%
same,MST,L1210 [16],14.5 days
same,Activity,Mus musculus [17],-3.64 g
same,ILS,L1210 [18],44%
same,Activity,Mus musculus [6],-4.2 g
same,MST,L1210 [19],14 days
same,Activity,Mus musculus [20],-3.8 g
same,EC50,L1210 [9],100 nM
same,ILS at 25 mg/kg,L1210 [21],18.8%
C[C@]12C=CC(=O)C=C1CC[C@@H]1[C@@H]2C(=O)C[C@@]2(C)[C@H]1CC[C@]2(O)C(=O)CO[P+]([O-])(O)OC[C@H]1O[C@@H](n2ccc(N)nc2=O)[C@@H](O)[C@@H]1O (stereo not given in full),MST,L1210 [22],14.5 days
same,MST,L1210 [2],18 days
same,MST,L1210 [23],14 days
same,Drug degradation,[24],50%
same,ILS at 75 mg/kg,L1210 [25],55.6%
same,ILS at 100 mg/kg,L1210 [26],11.1%
same,ILS at 50 mg/kg,L1210 [5],100%
same,"metabolised at 24 h, 5 umol",[27],15%
same,"remaining at 24 h, 5 umol",[28],7%
same,Activity,Mus musculus [6],-0.3 g
same,"remaining at 24 h, 5 umol",[29],74%
same,"metabolised at 24 h, 5 umol",[30],88%
same,Stability,[31],Stable
same,MST,L1210 [32],10 days
same,Activity,Mus musculus [33],-0.75 g
same,Drug degradation,[34],50%
same,Activity,Mus musculus [20],-0.14 g
same,EC50,L1210 [9],500 nM
same,Activity,Mus musculus [35],-1.5 g
same,ILS at 25 mg/kg,L1210 [21],61.1%

# — ChEMBL document CHEMBL3244344, “Nucleoside conjugates as potential antitumor agents. 2. Synthesis and biological activity of 1-(beta-D-arabinofuranosyl)cytosine conjugates of prednisolone and prednisone” (J Med Chem, 1979)
